Here are results for four compounds from ChEMBL document CHEMBL2331302, “Selection of heptapeptides that bind helix 69 of bacterial 23S ribosomal RNA” (Bioorg Med Chem, 2013).

pKd: −log10 of the molar value. Calls of active or inactive are those of the source. No cut-off for these calls is given here.

For test [1], the system named is Escherichia coli. Nature of the test: Selectivity ratio of Kd for Escherichia coli H69-UUU RNA to Kd for wild type Escherichia coli H69 RNA.
In test [2] the test system is Escherichia coli. Nature of the test: Selectivity ratio of apparent Kd for Escherichia coli H69-2(pseudouridine)U RNA at 4- charge state at pH 7 to apparent Kd for wild type Escherichia coli H69 RNA at 4- charge state at pH 7. The procedure, abridged:
(§1)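 The ratio compares apparent Kd for each RNA with that for modified wild-type H69, both for 1:1 complexes from ESI-MS at pH 7.0. Conditions: 150 mM ammonium acetate, 25% 2-propanol, 1–3 μM RNA, 0–120 μM amidated peptide, fraction bound fitted by a quadratic equation.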

Test [3] relates to Escherichia coli. Nature of the test: Selectivity ratio of apparent Kd for Escherichia coli A-site 16s rRNA at pH 7 to apparent Kd for wild type Escherichia coli H69 RNA at pH 7. An outline of the steps: as §1
The nature of test [4]: Binding affinity to human H69 RNA at pH 7 after 30 mins by ESI-MS analysis. To be noted: read-out: Kd(app). The procedure, abridged:
(§2)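 ESI-MS titration of free amidated peptide (0–120 μM) with 1–3 μM RNA (50 μL) in 150 mM ammonium acetate, pH 7.0 or 5.2, 25% 2-propanol. Summed peak areas of complexes (1:1, 1:2, Na+/K+ adducts) over free plus complexed RNA give fraction bound, either per charge state (4−, 5−) or all states. Apparent Kd comes from a quadratic fit, three independent experiments.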

A short description of test [5]: Binding affinity to Escherichia coli A-site 16s rRNA at pH 7 after 30 mins by ESI-MS analysis. The conditions noted are these: read-out: Kd(app). An outline of the steps: as §2
Test [6] in a line: Binding affinity to Escherichia coli helix 31 at pH 7 after 30 mins by ESI-MS analysis. To be noted: read-out: Kd(app). The procedure, abridged:
as §2

In test [7] the test system is Escherichia coli. Nature of the test: Selectivity ratio of apparent Kd for Escherichia coli H69-pseudouridineUpseudouridine RNA at 4- charge state at pH 7 to apparent Kd for wild type Escherichia coli H69 RNA at 4- charge state at pH 7.
Test [8] can be described thus: Binding affinity to wild type Escherichia coli H69 RNA at 4- charge state at pH 5.2 after 30 mins by ESI-MS analysis. The conditions noted are these: read-out: Kd(app). An outline of the steps: as §2
Test [9] can be described thus: Binding affinity to Escherichia coli H69-UUU RNA at 4- charge state at pH 7 after 30 mins by ESI-MS analysis. To be noted: read-out: Kd(app). The procedure, abridged:
as §2

A short description of test [10]: Binding affinity to Escherichia coli H69-UUU RNA at 4- charge state at pH 5.2 after 30 mins by ESI-MS analysis. To be noted: read-out: Kd(app). An outline of the steps: as §2
Test [11] deals with Escherichia coli. Description: Selectivity ratio of apparent Kd for Escherichia coli H69-U2(pseudouridine) RNA at 4- charge state at pH 7 to apparent Kd for wild type Escherichia coli H69 RNA at 4- charge state at pH 7. An outline of the steps: as §1
Test [12] in a line: Selectivity ratio of apparent Kd for human H69 RNA at pH 7 to apparent Kd for wild type Escherichia coli H69 RNA at pH 7. The procedure, abridged: as §1
Test [13] relates to Escherichia coli. Description: Ratio of apparent Kd for wild type Escherichia coli H69-UUU RNA at 4- charge state at pH 5.2 to apparent Kd for wild type Escherichia coli H69-UUU RNA at 4- charge state at pH 7. An outline of the steps:
(§3)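 The ratio compares apparent Kd for the 4− charge-state 1:1 complex from ESI-MS titrations at pH 5.2 and pH 7.0. Conditions: 150 mM ammonium acetate, 25% 2-propanol, 1–3 μM RNA, 0–120 μM amidated peptide, quadratic fit.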

Test [14] in a line: Binding affinity to Escherichia coli H69-U2(pseudouridine) RNA at 4- charge state at pH 7 after 30 mins by ESI-MS analysis. To be noted: read-out: Kd(app). The procedure, abridged: as §2
Test [15] has as its system Escherichia coli. Nature of the test: Ratio of apparent Kd for wild type Escherichia coli H69 RNA at 4- charge state at pH 5.2 to apparent Kd for wild type Escherichia coli H69 RNA at 4- charge state at pH 7. The procedure, abridged:
as §3

A short description of test [16]: Binding affinity to Escherichia coli H69-pseudouridineUpseudouridine RNA at 4- charge state at pH 7 after 30 mins by ESI-MS analysis. The conditions noted are these: read-out: Kd(app). The procedure, abridged:
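ESI-MS on a tandem quadrupole instrument: 1–3 μM RNA with 0–120 μM amidated peptide in 150 mM ammonium acetate, pH 7.0, 25% 2-propanol. Summed peak areas of free RNA and 1:1 complex (with Na+/K+ adducts) at the 4− charge state were used to get the fraction bound. Apparent Kd came from a quadratic-equation non-linear fit. Three independent experiments were run.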

The nature of test [17]: Binding affinity to Escherichia coli H69-2(pseudouridine)U RNA at 4- charge state at pH 7 after 30 mins by ESI-MS analysis. To be noted: read-out: Kd(app). The procedure, abridged:
as §2

In test [18] the test system is Escherichia coli. Nature of the test: Selectivity ratio of apparent Kd for Escherichia coli helix 31 at pH 7 to apparent Kd for wild type Escherichia coli H69 RNA at pH 7. The procedure, abridged: as §1
Test [19] relates to Escherichia coli. Nature of the test: Selectivity ratio of apparent Kd for Escherichia coli H69-UUU RNA at 4- charge state at pH 7 to apparent Kd for wild type Escherichia coli H69 RNA at 4- charge state at pH 7. An outline of the steps:
as §1

Test [20] deals with Escherichia coli. Nature of the test: Binding affinity to wild type Escherichia coli Qdot-labeled H69 RNA after 16 hrs by fluorescein-based bead assay. An outline of the steps:
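1 nM fluorescein-H69 was pre-incubated 1 h with 1 nM anti-fluorescein Qdot 655, then with beads for 16 h at 4 °C. Beads were washed, and red and green per-bead pixel intensities (1–255 scale) quantified against no-peptide beads.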

The species named for test [21] is Homo sapiens. Description: Binding affinity to human 5'-fluorescein-tagged 18s RNA after 24 hrs by fluorescein-based bead assay. An outline of the steps:
(§4)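 TentaGel beads carrying peptide with a free N-terminus were blocked 3 h in SuperBlock (PBS, 0.05% Tween-20) and water-washed. About 10–12 beads were incubated with 15 μL of 1 μM 5′-fluorescein-labelled RNA in 10 mM HEPES for 24 h at 4 °C with shaking, repeated 4× with fresh RNA. Beads were water-washed and imaged by fluorescence microscopy. Peptide-free beads gave background.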

For test [22], the species on record is Homo sapiens. Nature of the test: Binding affinity to human 5'-fluorescein-tagged TAR RNA after 24 hrs by fluorescein-based bead assay. The procedure, abridged: as §4
In test [23] the test system is Escherichia coli. Nature of the test: Binding affinity to wild type Escherichia coli 5'-fluorescein-tagged H69 RNA after 24 hrs by fluorescein-based bead assay relative to control. An outline of the steps: as §4

With `NC[C@@H]1O[C@H](O[C@H]2[C@@H](O)[C@H](O[C@@H]3[C@@H](O)[C@H](N)C[C@H](N)[C@H]3O[C@H]3O[C@H](CO)[C@@H](O)[C@H](O)[C@H]3N)O[C@@H]2CO)[C@H](N)[C@@H](O)[C@@H]1O`, in test [1], the Selectivity ratio is 2.

Turning to H-NQVANHQ-NH2, the Selectivity ratio in test [2] amounted to 2.3; in test [3], 4; in test [7] it was 2.3; in test [11], 2.3; in [12], 4; in [18], 3. Further, the Selectivity ratio in [19] is 1.6. Also, the negative logarithm of the Kd (pKd) – broadly, the negative decadic logarithm of the Kd, by convention in mol/L – was 4.30 in test [4]; 4.31 in test [5]; 4.48 in test [6]; 4.47 in test [8]; 4.72 in test [9]; 4.51 in test [10]. Moreover, the pKd in test [14], in test [16] and in test [17] was 4.55 in each case. Moreover, the Ratio in test [13] worked out at 1.6; in test [15], 2.8.

In the case of H-NQVANHQ-OH, the result in test [20] and in test [23] was Active. Further, the outcome in test [21] and in test [22] was inactive.

As to H-STYTSVS-OH, the outcome in test [20], in test [22] and in test [23] was Active.
